Source: article PMC8790739 (JACS Au, 2022)

Columns and labels:
[1] = test system: A. thaliana cotyledons; assay: Evans blue viability assay, A. thaliana cotyledons; format: cell-based, Arabidopsis thaliana; conditions: 1 h, vacuum/compression infiltration, n = 4, Figure 2A, particularly dTat-Sar-EED5
[2] = test system: O. sativa calli; assay: Evans blue viability assay, O. sativa calli; format: cell-based, Oryza sativa; conditions: 1 h, vacuum/compression infiltration, n = 4, Figure 2A, particularly dTat-Sar-EED5
[3] = test system: M. polymorpha sporelings; assay: Evans blue viability assay, M. polymorpha sporelings; format: cell-based, Marchantia polymorpha; conditions: 1 h at 22 °C, n = 4, Figure 2A
Summary of the method: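 Marchantia polymorpha sporelings (Tak-1 × Tak-2 cross, held 4 days in water) incubated with peptide for 1 h at 22 °C, then stained with Evans blue 150 μg/mL. Stained (dead) and unstained (live) cells counted; viability taken from live/dead ratio. Boiled sporelings (95 °C, 10 min) served as 100% dead. Four biological replicates, mean ± SE, Dunnett's T3 versus 0 μM.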

[4] = test system: C. reinhardtii cells; assay: Colony formation viability assay, C. reinhardtii; format: cell-based, Chlamydomonas reinhardtii; conditions: for Cell death in C. reinhardtii (colony formation assay): 2.5 μM peptide, 20 min in TAP medium with 40 mM sucrose, n = 3, Figure 2C
Summary of the method: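 Log-phase Chlamydomonas reinhardtii wild-type cc125+ (2 days after subculture, grown in TAP at 23 °C under constant light) exposed to peptide (39 nM–2.5 μM) for 20 min in TAP with 40 mM sucrose. Cells washed, plated on TAP agar, colonies counted. Viability = colonies with peptide ÷ colonies without. Three biological replicates, mean ± SD.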

[5] = test system: E. gracilis cells; assay: Evans blue viability assay, E. gracilis; format: cell-based, Euglena gracilis; conditions: 9 nM–90 μM peptide, 3 h at 26 °C, n = 3, Figure 2C
Summary of the method: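 Euglena gracilis was grown in CM medium pH 3.5 (26 °C, 100 rpm) to OD730 0.23, then incubated with peptide (9 nM–90 μM) for 3 h at 26 °C. Cells pelleted and stained with Evans blue 150 μg/mL for 20 min, washed three times, then live and dead cells counted microscopically. Viability = live/dead ratio relative to untreated cells. Three biological replicates, mean ± SD.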

[6] = test system: tobacco BY-2 cells; assay: Peptide-mediated Citrine transduction; format: cell-based, Nicotiana tabacum; conditions: for Citrine internalization into BY-2 cells at lower peptide concentrations: 9 nM–9 μM peptide (low concentrations), Figure S2; for Citrine fluorescence in the nuclei of BY-2 cells: 1 h incubation
Summary of the method: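 Exponentially growing BY-2 cells (OD600 0.5) mixed in a glass-bottom dish with Citrine plus peptide, or with individual peptide domains as controls, for 1 h at 26 °C. Citrine-only cells served as control. Uptake was imaged directly by confocal microscopy at Ex/Em 488/515–580 nm.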

[7] = test system: C. reinhardtii cells; assay: Peptide-mediated Citrine transduction; format: cell-based, Chlamydomonas reinhardtii; conditions: 156 nM peptide, Citrine 100 μg/mL, 20 min (b14 says 3 h), CLSM, Figure 2D
Summary of the method: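 Log-phase Chlamydomonas cells suspended in TAP containing 156 nM peptide, 100 μg/mL Citrine and 40 mM sucrose, for 20 min. Cells washed and mounted on slides; Citrine-only cells served as control. Confocal imaging: Citrine at Ex/Em 488/520–550 nm, chlorophyll at 488/660–720 nm.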

[8] = test system: E. gracilis cells; assay: Peptide-mediated Citrine transduction; format: cell-based, Euglena gracilis; conditions: 9 μM peptide, Citrine 100 μg/mL, 3 h at 26 °C, CLSM, Figure 2D
Summary of the method: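 Euglena suspension (OD730 0.23) exposed to Citrine with or without peptide in culture medium in a 96-well plate, 3 h at 26 °C, shaking at 100 rpm. Confocal imaging: Citrine at Ex/Em 488/520–550 nm, chlorophyll at 488/660–720 nm.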

[9] = test system: tobacco (Nicotiana tabacum) Bright Yellow-2 (BY-2) cells; assay: Evans blue cell viability assay, BY-2 cells; format: cell-based
[10] = test system: A. thaliana cotyledons; assay: Peptide-mediated Citrine transduction; format: cell-based, Arabidopsis thaliana; conditions: 90 μM peptide, Citrine 200 μg/mL, CLSM, Figure 2B
Summary of the method: (§1)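 Col-0 cotyledons (seedlings 7–9 days) or Nipponbare calli (1 week on N6D, 30 °C, constant light) vacuum/compression-infiltrated with 200 μg/mL Citrine, with 90 μM peptide or alone as control. Incubation 1 h: cotyledons at 22 °C, calli at 30 °C. Washed twice with 1/2 MS plus 1% sucrose; confocal imaging at Ex/Em 488/515–560 nm.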

[11] = test system: O. sativa calli; assay: Peptide-mediated Citrine transduction; format: cell-based, Oryza sativa; conditions: 90 μM peptide, Citrine 200 μg/mL, CLSM, Figure 2B
Summary of the method: as §1

[12] = test system: M. polymorpha sporelings; assay: Peptide-mediated Citrine transduction; format: cell-based, Marchantia polymorpha; conditions: 90 μM peptide, Citrine 200 μg/mL, 1 h at 22 °C, CLSM, Figure 2B
Summary of the method: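 Sporelings incubated 1 h at 22 °C in solution with 90 μM peptide and 200 μg/mL Citrine; Citrine alone served as control. Time-gated confocal detection (0.5–12.0 ns) at Ex/Em 510/546–566 nm.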

[13] = test system: A. thaliana root epidermal cells; assay: FM4-64 uptake into A. thaliana roots; format: cell-based, Arabidopsis thaliana; conditions: dTat-Sar-EED4 30 μM, FM4-64 10 μM, Figure 4B
Summary of the method: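 Roots of Col-0 seedlings (7–9 days) pretreated 30 min at 25 °C in 1/2 MS with 0.6% v/v DMSO or 30 μM ES9-17. FM4-64 (10 μM) then added, ± peptide, for 30 min at 25 °C in the dark. Confocal imaging at Ex/Em 488/620–680 nm. Mean intensity of manually segmented whole cytoplasm was divided by that of the apical plasma membrane, for more than 100 cells from 8 roots.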

[14] = 90 μM peptide, Citrine 100 μg/mL, CLSM, Figure 1D

Row | Substance | Concentrations at which toxic to A. thaliana cotyledons [1] [µM] | Concentrations at which toxic to O. sativa calli [2] [µM] | Cell death in M. polymorpha sporelings [3] | Cell death in C. reinhardtii (colony formation assay) [4] | Cytotoxicity toward E. gracilis [5] | Citrine internalization into BY-2 cells at lower peptide concentrations ([6]; CLSM) | Citrine fluorescence in the nuclei of BY-2 cells [6, 14] | further results
1 | rrrqrrkkr-(Sar)6-GFWFG [dTat-Sar-EED5] | ≥ 90 | ≥ 90 | did not cause severe cell death | induced severe cell death | Neither peptide exhibited cytotoxicity | negligible Citrine uptake | detected Citrine fluorescence in the nuclei of some cells | Citrine internalization into C. reinhardtii [7]: Citrine was internalized; Citrine internalization into E. gracilis [8]: Citrine was internalized
2 | rrrqrrkkr-(Sar)6-GWWG [dTat-Sar-EED4] | ≥ 90 | ≥ 90 | did not cause severe cell death | induced severe cell death | Neither peptide exhibited cytotoxicity | no Citrine internalization was observed | detected Citrine fluorescence in the nuclei of some cells | Cytotoxicity to BY-2 cells after prolonged treatment ([9]; 90 μM for up to 48 h, n = 3, Figure S1): did not result in significant cytotoxicity; Toxicity to BY-2 cells compared between the two peptides ([9]; 1 h treatment, 9 μM to 9 mM, Figure 1B): less toxic than dTat-Sar-EED5; Toxicity to C. reinhardtii cells compared between the two peptides ([4]; concentrations of 156 nM or more, 20 min, colony formation assay, Figure 2C): slightly more toxic; Citrine internalization into BY-2 cells, time-lapse CLSM ([6]; 90 μM peptide, Citrine 100 μg/mL, Figure 1C, Movies S1, S2): rapid internalization of Citrine into BY-2 cells within a few minutes; Transfer of Citrine to the nucleus in A. thaliana cotyledon cells ([10]; 1 h): appeared to be transferred to the nucleus; Citrine internalization into A. thaliana cotyledons ([10]; 1 h at 22 °C): Citrine internalization was observed; Transfer of Citrine to the nucleus in O. sativa calli ([11]; 1 h): such behavior was not detected; Citrine internalization into O. sativa calli ([11]; 1 h at 30 °C): Citrine internalization was observed; Citrine internalization into M. polymorpha sporelings [12]: Citrine internalization was observed; Enhancement of FM4-64 uptake, DMSO-treated samples ([13]; DMSO 0.6% v/v): slight; Enhancement of FM4-64 uptake, ES9-17-treated samples ([13]; ES9-17 30 μM): more pronounced
3 | (Sar)6-GFWFG [Sar-EED5] | – | – | – | – | – | – | – | Citrine uptake by BY-2 cells with individual peptide domains ([6]; 90 μM of each peptide domain, 1 h, Citrine 100 μg/mL, CLSM, Figure 1D): did not show Citrine uptake
